According to ChEMBL document CHEMBL1147968, “Novel lbeta-methylcarbapenems having cyclic sulfonamide moieties: synthesis and evaluation of in vitro antibacterial activity” (2007):
≈ marks a conversion by molar mass, not a printed value.

What was measured:
Format in all cases: functional
[1] = test system: Staphylococcus; test: Antibacterial activity against coagulase negative Staphylococcus after 18 to 24 hrs by agar dilution method
In short: (§1)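 Agar dilution on test agar holding serial twofold dilutions of compound. Overnight tryptosoy broth cultures were diluted in the same broth to about 10⁶ cells/mL and spotted with an inoculating device. Plates were incubated at 37 °C for 18–20 h.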

[2] = test system: Streptococcus agalactiae; test: Antibacterial activity against Streptococcus agalactiae 32 after 18 to 24 hrs by agar dilution method
In short: (§2)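 MICs were determined by agar dilution on test agar. An overnight tryptosoy broth culture was diluted in the same broth to about 10⁶ cells/mL and spotted with an inoculating device onto agar containing serial twofold dilutions of compound. Plates were incubated at 37 °C for 18–20 h, and the MIC was the lowest concentration with no visible growth.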

[3] = test system: Streptococcus pneumoniae; test: Antibacterial activity against Streptococcus pneumoniae 0025 after 18 to 24 hrs by agar dilution method; in short: as §2
[4] = test system: Streptococcus pyogenes; test: Antibacterial activity against Streptococcus pyogenes 9889 after 18 to 24 hrs by agar dilution method; in short: as §1
[5] = test system: Citrobacter freundii; test: Antibacterial activity against Citrobacter freundii 323 after 18 to 24 hrs by agar dilution method; in short: as §2
[6] = test system: Enterococcus faecalis; test: Antibacterial activity against Enterococcus faecalis 2347 after 18 to 24 hrs by agar dilution method; in short: as §2
[7] = test system: Klebsiella pneumoniae; test: Antibacterial activity against Klebsiella pneumoniae 523 after 18 to 24 hrs by agar dilution method; in short: as §2
[8] = test system: Escherichia coli; test: Antibacterial activity against Escherichia coli 04 after 18 to 24 hrs by agar dilution method; in short: as §2
[9] = test system: Serratia marcescens; test: Antibacterial activity against Serratia marcescens 3349 after 18 to 24 hrs by agar dilution method; in short: as §2
[10] = test system: Pseudomonas aeruginosa; test: Antibacterial activity against Pseudomonas aeruginosa 5455 after 18 to 24 hrs by agar dilution method; in short: as §2
[11] = test system: Staphylococcus aureus; test: Antibacterial activity against Staphylococcus aureus 1218 after 18 to 24 hrs by agar dilution method; in short: as §2
[12] = test system: Haemophilus influenzae; test: Antibacterial activity against Haemophilus influenzae 1210 after 18 to 24 hrs by agar dilution method; in short: as §2
[13] = test system: Enterobacter cloacae; test: Antibacterial activity against Enterobacter cloacae 34 after 18 to 24 hrs by agar dilution method; in short: as §2
[14] = test system: Acinetobacter baumannii; test: Antibacterial activity against Acinetobacter baumannii 2289 after 18 to 24 hrs by agar dilution method; in short: as §2

MIC [1]: 0.098 µg/mL (≈ 0.213 µM)
MIC [2]: 0.02 µg/mL (≈ 0.0434 µM)
MIC [3]: 0.02 µg/mL (≈ 0.0434 µM)
MIC [4]: 0.02 µg/mL (≈ 0.0434 µM)
MIC [5]: 0.049 µg/mL (≈ 0.106 µM)
MIC [6]: 6.25 µg/mL (≈ 13.6 µM)
MIC [7]: 0.098 µg/mL (≈ 0.213 µM)
MIC [8]: 0.049 µg/mL (≈ 0.106 µM)
MIC [9]: 0.098 µg/mL (≈ 0.213 µM)
MIC [10]: 3.12 µg/mL (≈ 6.78 µM)
MIC [11]: 12.5 µg/mL (≈ 27.1 µM)
MIC [12]: 6.25 µg/mL (≈ 13.6 µM)
MIC [13]: 0.049 µg/mL (≈ 0.106 µM)
MIC [14]: 12.5 µg/mL (≈ 27.1 µM)
SMILES: C[C@@H](O)C1C(=O)N2C(C(=O)O)=C(S[C@@H]3CN[C@H](CN4CCN(C)S4(=O)=O)C3)[C@H](C)C12 (some centres undefined)
